For four compounds, IC50 results are on record in ChEMBL document CHEMBL1155708, “Isoaurostatin, a novel topoisomerase inhibitor produced by Thermomonospora alba” (J Nat Prod, 2001).

One assay addresses Deoxyribonuclease-1 (Bos taurus, UniProt P00639). In words: Inhibition of bovine pancreas DNase 1 assessed as undigested supercoiled pBR322 DNA concentration. In short, it runs like this:
(§1)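 Restriction enzyme or nuclease activity followed as the remaining undigested supercoiled pBR322 DNA (or RNA) after reaction.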

Assay [1] deals with T1, Type II restriction enzyme BamHI (Bacillus amyloliquefaciens, UniProt P23940).
T1 sequence (P23940 whole entry): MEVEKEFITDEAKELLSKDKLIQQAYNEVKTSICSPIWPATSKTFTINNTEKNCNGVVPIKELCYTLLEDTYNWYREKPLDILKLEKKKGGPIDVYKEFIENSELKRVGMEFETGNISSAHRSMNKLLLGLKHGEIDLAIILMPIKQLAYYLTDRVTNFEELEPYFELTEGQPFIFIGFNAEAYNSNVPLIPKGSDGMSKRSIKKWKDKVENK
The experiment in a line: Inhibition of Bacillus amyloliquifaction Bam H1 assessed as undigested supercoiled pBR322 DNA concentration. A digest of the protocol:
as §1

The nature of assay [2]: Inhibition of Arthrobacter luteus AluI assessed as undigested supercoiled pBR322 DNA concentration. Further details: species or system Cellulosimicrobium cellulans. In short, it runs like this: as §1
Another assay addresses T2, Ribonuclease pancreatic (Bos taurus, UniProt P61823).
T2 sequence (P61823 whole entry): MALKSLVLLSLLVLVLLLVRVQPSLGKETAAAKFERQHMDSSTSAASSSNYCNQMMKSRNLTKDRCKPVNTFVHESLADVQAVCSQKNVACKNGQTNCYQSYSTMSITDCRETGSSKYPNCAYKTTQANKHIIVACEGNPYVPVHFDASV
The experiment in a line: Inhibition of bovine pancreas RNase A assessed as undigested supercoiled pBR322 DNA concentration. A digest of the protocol: as §1

Assay [3] deals with T3, Type II restriction enzyme PstI (Providencia stuartii, UniProt P00640).
T3 sequence (P00640 whole entry): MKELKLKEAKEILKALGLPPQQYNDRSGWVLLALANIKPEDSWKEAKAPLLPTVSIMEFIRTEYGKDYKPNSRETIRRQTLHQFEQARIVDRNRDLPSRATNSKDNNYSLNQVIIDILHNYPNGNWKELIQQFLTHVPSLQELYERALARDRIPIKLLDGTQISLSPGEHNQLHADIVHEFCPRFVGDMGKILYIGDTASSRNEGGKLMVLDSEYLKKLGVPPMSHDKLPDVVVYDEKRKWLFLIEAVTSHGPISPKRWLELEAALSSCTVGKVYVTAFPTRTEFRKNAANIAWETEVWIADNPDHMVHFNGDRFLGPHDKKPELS
In words: Inhibition of Providencia stuartii Pst 1 assessed as undigested supercoiled pBR322 DNA concentration. In short, it runs like this:
as §1

Assay [4] deals with T4, Deoxyribonuclease-2-alpha (Sus scrofa, UniProt O62855).
T4 sequence (O62855 whole entry): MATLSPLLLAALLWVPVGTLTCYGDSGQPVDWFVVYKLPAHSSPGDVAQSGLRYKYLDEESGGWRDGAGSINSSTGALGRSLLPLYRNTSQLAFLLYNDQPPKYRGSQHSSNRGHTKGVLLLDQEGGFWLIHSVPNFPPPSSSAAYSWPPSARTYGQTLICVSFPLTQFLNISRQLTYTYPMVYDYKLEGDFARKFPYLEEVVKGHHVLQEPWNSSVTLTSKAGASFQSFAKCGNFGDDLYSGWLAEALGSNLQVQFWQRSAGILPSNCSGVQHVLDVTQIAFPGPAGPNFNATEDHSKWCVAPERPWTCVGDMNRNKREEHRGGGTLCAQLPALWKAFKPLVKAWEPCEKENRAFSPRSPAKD
In words: Inhibition of porcine spleen DNase 2 assessed as undigested supercoiled pBR322 DNA concentration. A digest of the protocol:
as §1

Assay [5] concerns the target Type II restriction enzyme EcoRI (Escherichia coli, UniProt P00642). In words: Inhibition of Escherichia coli Eco R1 assessed as undigested supercoiled pBR322 DNA concentration. A digest of the protocol:
as §1

In another assay the target is T5, DNA topoisomerase (Bos taurus, UniProt A0JN73).
T5 sequence (A0JN73 whole entry): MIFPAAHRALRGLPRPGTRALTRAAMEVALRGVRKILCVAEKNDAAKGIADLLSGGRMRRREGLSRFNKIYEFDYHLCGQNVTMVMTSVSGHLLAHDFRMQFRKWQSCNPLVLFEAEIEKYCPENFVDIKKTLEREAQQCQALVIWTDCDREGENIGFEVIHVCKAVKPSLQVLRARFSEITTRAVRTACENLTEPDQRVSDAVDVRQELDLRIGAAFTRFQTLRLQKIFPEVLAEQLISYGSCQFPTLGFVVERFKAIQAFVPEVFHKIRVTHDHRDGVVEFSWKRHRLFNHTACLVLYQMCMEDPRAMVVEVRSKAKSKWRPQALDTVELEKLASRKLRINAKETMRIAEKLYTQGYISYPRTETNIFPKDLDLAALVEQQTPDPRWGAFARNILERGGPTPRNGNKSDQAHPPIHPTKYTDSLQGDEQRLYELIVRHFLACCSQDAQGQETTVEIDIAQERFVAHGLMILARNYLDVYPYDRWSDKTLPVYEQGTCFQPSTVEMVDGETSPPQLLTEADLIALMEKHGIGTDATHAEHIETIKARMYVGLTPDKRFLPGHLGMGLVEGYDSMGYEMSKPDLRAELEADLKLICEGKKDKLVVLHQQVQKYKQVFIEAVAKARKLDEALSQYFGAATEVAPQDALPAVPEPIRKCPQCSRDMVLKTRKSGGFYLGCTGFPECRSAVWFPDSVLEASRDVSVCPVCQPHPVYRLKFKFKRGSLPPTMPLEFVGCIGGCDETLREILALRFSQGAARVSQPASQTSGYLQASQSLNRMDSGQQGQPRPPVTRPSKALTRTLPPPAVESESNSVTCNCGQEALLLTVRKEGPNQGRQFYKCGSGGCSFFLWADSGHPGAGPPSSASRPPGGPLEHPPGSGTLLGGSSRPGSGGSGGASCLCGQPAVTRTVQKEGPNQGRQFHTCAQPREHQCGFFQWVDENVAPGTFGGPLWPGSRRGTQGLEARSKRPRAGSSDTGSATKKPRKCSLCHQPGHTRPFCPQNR
In words: Inhibition calf thymus gland topoisomerase 1 assessed as conversion of supercoiled pBR322 DNA to relaxed form.

The target of assay [6] is T6, DNA topoisomerase 2-alpha (Homo sapiens, UniProt P11388). In words: Inhibition human placenta topoisomerase 2 assessed as conversion of catenated kinetoplast DNA to minicircle monomer. A digest of the protocol:
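Human placenta topoisomerase II decatenation followed as conversion of catenated kinetoplast DNA to minicircle monomers.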

The target in assay [7] is T6, DNA topoisomerase 2-alpha. The experiment in a line: Inhibition human placenta topoisomerase 2 assessed as conversion of supercoiled pBR322 DNA to relaxed form.

SMILES strings stand for the structures.

Type II restriction enzyme EcoRI, sequence (P00642 whole entry): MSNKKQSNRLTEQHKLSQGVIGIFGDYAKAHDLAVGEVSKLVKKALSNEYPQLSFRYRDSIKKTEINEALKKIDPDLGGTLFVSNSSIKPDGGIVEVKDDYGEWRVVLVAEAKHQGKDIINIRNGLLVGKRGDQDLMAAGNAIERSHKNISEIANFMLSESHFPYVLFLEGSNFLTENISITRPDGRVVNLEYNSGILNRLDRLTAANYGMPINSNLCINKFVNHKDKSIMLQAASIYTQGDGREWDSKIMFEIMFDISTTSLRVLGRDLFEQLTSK
T6 sequence (P11388 whole entry): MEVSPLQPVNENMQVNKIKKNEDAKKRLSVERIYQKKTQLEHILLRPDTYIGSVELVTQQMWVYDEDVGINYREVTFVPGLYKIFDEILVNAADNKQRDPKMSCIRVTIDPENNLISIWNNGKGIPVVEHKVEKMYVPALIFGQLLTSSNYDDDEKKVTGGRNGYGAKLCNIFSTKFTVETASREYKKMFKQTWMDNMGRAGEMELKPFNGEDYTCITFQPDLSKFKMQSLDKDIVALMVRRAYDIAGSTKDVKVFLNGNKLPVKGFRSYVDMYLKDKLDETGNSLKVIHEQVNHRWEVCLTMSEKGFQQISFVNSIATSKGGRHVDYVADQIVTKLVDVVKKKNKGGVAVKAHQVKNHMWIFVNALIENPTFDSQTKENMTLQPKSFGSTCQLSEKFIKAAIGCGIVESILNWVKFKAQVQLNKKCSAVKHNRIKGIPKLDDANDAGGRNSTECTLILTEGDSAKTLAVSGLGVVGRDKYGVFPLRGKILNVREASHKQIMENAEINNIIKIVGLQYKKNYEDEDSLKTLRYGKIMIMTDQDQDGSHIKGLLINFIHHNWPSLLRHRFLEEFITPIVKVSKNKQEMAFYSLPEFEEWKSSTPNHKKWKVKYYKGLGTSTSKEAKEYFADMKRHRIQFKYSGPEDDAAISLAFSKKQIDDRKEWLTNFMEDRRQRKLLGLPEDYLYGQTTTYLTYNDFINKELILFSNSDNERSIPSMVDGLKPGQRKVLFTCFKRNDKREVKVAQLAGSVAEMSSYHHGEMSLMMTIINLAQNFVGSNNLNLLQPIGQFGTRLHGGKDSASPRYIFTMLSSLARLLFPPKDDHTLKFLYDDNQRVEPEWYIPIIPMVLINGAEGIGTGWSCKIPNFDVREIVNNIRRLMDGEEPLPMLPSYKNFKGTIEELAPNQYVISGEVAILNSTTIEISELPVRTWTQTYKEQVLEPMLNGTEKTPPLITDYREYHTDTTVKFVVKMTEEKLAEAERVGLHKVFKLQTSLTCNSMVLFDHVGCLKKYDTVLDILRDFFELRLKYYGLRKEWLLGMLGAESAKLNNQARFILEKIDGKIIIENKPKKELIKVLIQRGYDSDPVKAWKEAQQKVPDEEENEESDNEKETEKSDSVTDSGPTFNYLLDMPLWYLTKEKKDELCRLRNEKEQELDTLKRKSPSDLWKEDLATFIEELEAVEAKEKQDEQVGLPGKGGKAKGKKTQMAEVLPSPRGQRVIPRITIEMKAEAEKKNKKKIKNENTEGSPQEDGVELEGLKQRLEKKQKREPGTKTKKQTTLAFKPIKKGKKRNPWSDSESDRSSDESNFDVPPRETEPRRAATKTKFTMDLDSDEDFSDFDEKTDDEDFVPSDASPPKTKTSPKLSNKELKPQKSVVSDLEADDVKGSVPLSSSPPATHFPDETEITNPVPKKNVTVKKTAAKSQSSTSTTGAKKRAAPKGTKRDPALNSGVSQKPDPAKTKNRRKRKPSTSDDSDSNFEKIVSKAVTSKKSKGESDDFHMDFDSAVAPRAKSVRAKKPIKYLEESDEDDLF
Deoxyribonuclease-1, sequence (P00639 whole entry): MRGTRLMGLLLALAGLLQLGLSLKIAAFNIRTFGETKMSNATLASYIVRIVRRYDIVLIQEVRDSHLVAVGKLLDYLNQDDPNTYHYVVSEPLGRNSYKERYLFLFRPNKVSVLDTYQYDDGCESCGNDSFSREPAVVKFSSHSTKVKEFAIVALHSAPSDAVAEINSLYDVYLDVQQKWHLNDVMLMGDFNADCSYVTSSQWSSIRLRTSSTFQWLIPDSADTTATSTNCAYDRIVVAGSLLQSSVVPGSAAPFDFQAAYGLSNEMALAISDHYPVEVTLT

Take `CC[C@@]1(O)C(=O)OCc2c1cc1n(c2=O)Cc2cc3ccccc3nc2-1` [CAMPTOTHECIN]: the IC50 (at Deoxyribonuclease-1; in assay [1]; in assay [2]; on Ribonuclease pancreatic; in assay [3]; in [4]) was above 300 µM each time. The IC50 in [5] is above 300 µM; on DNA topoisomerase, 17 µM.

`COc1cccc2c1C(=O)c1c(O)c3c(c(O)c1C2=O)C[C@@](O)(C(=O)CO)C[C@@H]3O[C@H]1C[C@H](N)[C@H](O)[C@H](C)O1` [DOXORUBICIN]: the IC50 at Deoxyribonuclease-1 is above 200 µM; in assay [1], above 200 µM; in [2], 24 µM; in assay [6], 1 µM; at Ribonuclease pancreatic, 25 µM; in assay [3], above 200 µM. For the same compound, the IC50 in assay [4] is above 200 µM; in assay [5], above 200 µM; at DNA topoisomerase it was above 200 µM; in assay [7], 1 µM.

With `O=C1Oc2cc(O)ccc2/C1=C\c1ccc(O)cc1` [ISOAUROSTATIN], the IC50 (at Deoxyribonuclease-1; in assay [1]; in [2]; in assay [6]; on Ribonuclease pancreatic; in [3]) was above 400 µM each time. Besides, the half-inhibitory concentration (IC50) in assay [4] was above 400 µM; in assay [5], above 400 µM; at DNA topoisomerase, 307 µM; in [7], above 400 µM.

Consider `C=C1NC(=O)C(C)C(CCC(C)C(=O)/C=C/C(C)=C/CC(C)CCCCCCC)OC(=O)[C@H](CC(OS(=O)(=O)O)C(N)=O)NC(=O)[C@@H](C)CNC1=O` (stereo partly drawn) [TOPOSTATIN], for which the IC50 at Deoxyribonuclease-1 was above 250 µM; in assay [1], 185 µM; in assay [2], above 250 µM; in assay [6], 4 µM; at Ribonuclease pancreatic, above 250 µM; in assay [3] it was 19 µM. The IC50 in assay [4] is above 250 µM; in assay [5] it was above 250 µM; at DNA topoisomerase it was 17 µM; in assay [7], 4 µM.

One may read the IC50 as the midpoint of a concentration-inhibition curve.
